Reference: ChEMBL document CHEMBL1127529, “Antipsoriatic anthrones with modulated redox properties. 2. Novel derivatives of chrysarobin and isochrysarobin--antiproliferative activity and 5-lipoxygenase inhibition” (J Med Chem, 1994)

Key:
[1] = molecular target: T1, Polyunsaturated fatty acid 5-lipoxygenase (Homo sapiens, UniProt P09917); assay: Inhibitory concentration against arachidonic acid 5-lipoxygenation; assay type: functional
T1 sequence (P09917 whole entry): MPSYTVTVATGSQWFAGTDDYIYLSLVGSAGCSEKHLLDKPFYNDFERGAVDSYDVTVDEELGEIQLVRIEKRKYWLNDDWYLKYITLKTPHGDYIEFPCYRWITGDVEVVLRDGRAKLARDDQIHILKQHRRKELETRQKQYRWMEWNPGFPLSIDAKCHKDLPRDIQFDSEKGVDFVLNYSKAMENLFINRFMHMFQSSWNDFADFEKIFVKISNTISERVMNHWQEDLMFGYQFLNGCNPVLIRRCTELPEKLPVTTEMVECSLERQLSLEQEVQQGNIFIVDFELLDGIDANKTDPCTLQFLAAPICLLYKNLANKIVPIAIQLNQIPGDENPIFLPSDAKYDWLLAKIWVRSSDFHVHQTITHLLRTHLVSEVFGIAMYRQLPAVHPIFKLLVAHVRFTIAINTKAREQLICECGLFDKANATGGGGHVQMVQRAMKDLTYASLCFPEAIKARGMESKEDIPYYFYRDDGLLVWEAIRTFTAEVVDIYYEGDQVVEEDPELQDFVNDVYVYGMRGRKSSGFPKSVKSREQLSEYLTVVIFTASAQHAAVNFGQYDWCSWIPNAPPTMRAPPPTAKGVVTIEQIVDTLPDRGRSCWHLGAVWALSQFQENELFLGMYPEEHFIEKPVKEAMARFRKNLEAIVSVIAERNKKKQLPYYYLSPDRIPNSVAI
Summary of the method: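 Bovine PMNL (10^7 cells/mL) were stimulated with Ca-ionophore. Compound was preincubated for 15 min at 37 °C.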

[2] = test system: Liposome; assay: Inhibition of 2,2'-azobis(2-aminopropane)hydrochloride (AAPH) induced lipid peroxidation in bovine brain phospholipid liposomes; assay type: functional, subcellular, Bos taurus
[3] = Reducing activity against 2,2-diphenyl-1-picrylhydrazyl (DPPH) with equimolar compound; assay type: functional
Summary of the method: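 Test compound and DPPH, each 10⁻⁴ M in acetone/PBS (1-1 v/v), mixed 1 mL + 1 mL. DPPH reduction followed spectrophotometrically at 516 nm. Reciprocal DPPH concentration plotted against time gave straight lines, and second-order rate constants (M⁻¹ s⁻¹) were taken from the slopes. Values are means, N = 3-6. Highly reactive compounds gave approximate values only.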

[4] = test system: HaCaT; assay: Antiproliferative activity against HaCaT cells; assay type: functional, cell-based; details: Homo sapiens
Summary of the method: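 HaCaT human keratinocytes were kept in DMEM with 10% FCS, penicillin and streptomycin at 37 °C under 8% CO2. After 48 h the cells were detached with trypsin/EDTA and counted by phase-contrast microscopy.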

O=C1c2c(O)cccc2Cc2cccc(O)c21 [ANTHRALIN]
IC50 [1]: 7 µM | IC50 [2]: 79 µM | kDPPH [3]: 24.2 M⁻¹ s⁻¹ | IC50 [4]: 0.2 µM
